# In ChEMBL document CHEMBL1123716, “Synthesis and tumor uptake of 5-halo-1-(2'-fluoro-2'-deoxy-beta-D-ribofuranosyl)[2-14C]uracils” (J Med Chem, 1987):
# Legend:
# Mus musculus [1] = assay: Radioactive constituent of 5-fluorouracil in urine at 0.5 hr time interval after intravenous injection into BDF1 female mice bearing lewis lung tumor; assay type: ADME, organism-based; conditions: in vivo
# Outline: (§1)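 Radiolabeled nucleoside given in normal saline by tail vein, 23–193 kBq per mouse, to female BDF1 mice (18–20 g) carrying transplanted Lewis lung tumor. Urine was collected when the animals were killed. Components were identified by reverse-phase HPLC with UV at 256 nm on urine spiked with reference compounds, matched to liquid scintillation counts of the eluate. Each is reported as a percent of total urine radioactivity.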
# [2] = Total urine activity excreted at 4 hr was estimated from the measurement of loss of tissue activity; assay type: ADME, tissue-based
# Mus musculus [3] = assay: Tissue distribution in BDF1 female mice bearing an implanted lewis lung tumor after intravenous injection in stomach at 0.5 h.; assay type: ADME, organism-based; conditions: in vivo
# Outline: (§2)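 Female BDF₁ mice (18–20 g) carrying transplanted Lewis lung tumor received 23–193 kBq of the [2-¹⁴C]-labeled nucleoside in normal saline via tail vein. The compound was stored as a dry film and reconstituted just before use. Animals were killed at set times, and tissue ¹⁴C was measured by combustion and liquid scintillation. Values are mean ± SD % injected dose per gram of wet tissue, n = 6.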
# Mus musculus [4] = assay: Radioactive constituent of uracil in urine at 0.5 hr time interval after intravenous injection into BDF1 female mice bearing lewis lung tumor; assay type: ADME, organism-based; conditions: in vivo; outline: as §1
# Mus musculus [5] = assay: Radioactive constituent of 5-fluorouracil in urine at 8 hr time interval after intravenous injection into BDF1 female mice bearing lewis lung tumor; assay type: ADME, organism-based; conditions: in vivo; outline: as §1
# Mus musculus [6] = assay: Tissue distribution in BDF1 female mice bearing an implanted lewis lung tumor after intravenous injection in stomach at 0.25 h.; assay type: ADME, organism-based; conditions: in vivo; outline: as §2
# Mus musculus [7] = assay: Radioactive constituent in urine at 2 hr time interval after intravenous injection into BDF1 female mice bearing lewis lung tumor; assay type: ADME, organism-based; conditions: in vivo; outline: as §1
# Mus musculus [8] = assay: Tissue distribution in BDF1 female mice bearing an implanted lewis lung tumor after intravenous injection in muscle at 0.25 h.; assay type: ADME, organism-based; conditions: in vivo; outline: as §2
# Mus musculus [9] = assay: Radioactive constituent in urine at 0.5 hr time interval after intravenous injection into BDF1 female mice bearing lewis lung tumor; assay type: ADME, organism-based; conditions: in vivo; outline: as §1
# Mus musculus [10] = assay: Radioactive constituent of uracil in urine at 8 hr time interval after intravenous injection into BDF1 female mice bearing lewis lung tumor; assay type: ADME, organism-based; conditions: in vivo; outline: as §1
# Mus musculus [11] = assay: Radioactive constituent of 5-fluorouracil in urine at 4 hr time interval after intravenous injection into BDF1 female mice bearing lewis lung tumor; assay type: ADME, organism-based; conditions: in vivo; outline: as §1
# Mus musculus [12] = assay: Tissue distribution in BDF1 female mice bearing an implanted lewis lung tumor after intravenous injection in kidney at 0.25 h.; assay type: ADME, organism-based; conditions: in vivo
# Outline: (§3)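 Female BDF1 mice (18–20 g) with implanted Lewis lung tumor received the 2-14C compound by tail vein, 23–193 kBq in normal saline, reconstituted from a dry film just before use. Animals were killed at set times and tissues taken for 14C counting by combustion and liquid scintillation. Values are percent injected dose per gram wet tissue, mean ± standard deviation, six animals.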
# Mus musculus [13] = assay: Tissue distribution in BDF1 female mice bearing an implanted lewis lung tumor after intravenous injection in skin at 0.25 h.; assay type: ADME, organism-based, Skin of body; conditions: in vivo; outline: as §2
# Mus musculus [14] = assay: Radioactive constituent of uracil in urine at 4 hr time interval after intravenous injection into BDF1 female mice bearing lewis lung tumor; assay type: ADME, organism-based; conditions: in vivo; outline: as §1
# Mus musculus [15] = assay: Tissue distribution in BDF1 female mice bearing an implanted lewis lung tumor after intravenous injection in tumor at 1 h.; assay type: ADME, organism-based; conditions: in vivo
# Outline: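 Female BDF1 mice (18–20 g) carrying a transplanted Lewis lung tumor were given 23–193 kBq of the [2-14C]-labelled nucleoside in normal saline by tail vein. Animals were killed at set times. Tissue 14C was counted by liquid scintillation, after combustion or directly. Values are percent of injected dose per gram wet tissue, as mean ± standard deviation of six animals.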
# [16] = Total urine activity excreted at 8 hr was estimated from the measurement of loss of tissue activity; assay type: ADME, tissue-based
# Mus musculus [17] = assay: Radioactive constituent of uracil in urine at 2 hr time interval after intravenous injection into BDF1 female mice bearing lewis lung tumor; assay type: ADME, organism-based; conditions: in vivo; outline: as §1
# Mus musculus [18] = assay: Tissue distribution in BDF1 female mice bearing an implanted lewis lung tumor after intravenous injection in spleen at 0.25 h.; assay type: ADME, organism-based; conditions: in vivo; outline: as §2
# Mus musculus [19] = assay: Tissue distribution in BDF1 female mice bearing an implanted lewis lung tumor after intravenous injection in skin at 2 h; assay type: ADME, organism-based, Skin of body; conditions: in vivo; outline: as §2
# Mus musculus [20] = assay: Radioactive constituent in urine at 8 hr time interval after intravenous injection into BDF1 female mice bearing lewis lung tumor; assay type: ADME, organism-based; conditions: in vivo; outline: as §1
# Mus musculus [21] = assay: Radioactive constituent of other in urine at 8 hr time interval after intravenous injection into BDF1 female mice bearing lewis lung tumor; assay type: ADME, organism-based; conditions: in vivo; outline: as §1
# Mus musculus [22] = assay: Radioactive constituent of other in urine at 4 hr time interval after intravenous injection into BDF1 female mice bearing lewis lung tumor; assay type: ADME, organism-based; conditions: in vivo; outline: as §1
# Mus musculus [23] = assay: Radioactive constituent in urine at 4 hr time interval after intravenous injection into BDF1 female mice bearing lewis lung tumor; assay type: ADME, organism-based; conditions: in vivo; outline: as §1
# Mus musculus [24] = assay: Tissue distribution in BDF1 female mice bearing an implanted lewis lung tumor after intravenous injection in stomach at 0.25 h; assay type: ADME, organism-based; conditions: in vivo; outline: as §2
# Mus musculus [25] = assay: Tissue distribution in BDF1 female mice bearing an implanted lewis lung tumor after intravenous injection in stomach at 0.5 h. Value in parentheses is organ to tumor ratio; assay type: ADME, organism-based; conditions: in vivo
# Outline: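 Female BDF₁ mice (18–20 g) with implanted Lewis lung tumor were given 23–193 kBq of the [2-¹⁴C] nucleoside in normal saline by tail vein. Tissue ¹⁴C was counted by combustion and liquid scintillation, with n = 6 per time point. The organ-to-tumor ratio was derived from the % injected dose per gram of wet tissue in the organ and in the tumor.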
# Mus musculus [26] = assay: Tissue distribution in BDF1 female mice bearing an implanted lewis lung tumor after intravenous injection in skin at 0.25 h; assay type: ADME, organism-based, Skin of body; conditions: in vivo; outline: as §2
# Mus musculus [27] = assay: Tissue distribution in BDF1 female mice bearing an implanted lewis lung tumor after intravenous injection in spleen at 0.25 h; assay type: ADME, organism-based; conditions: in vivo; outline: as §2
# Mus musculus [28] = assay: Tissue distribution in BDF1 female mice bearing an implanted lewis lung tumor after intravenous injection in kidney at 0.25 h; assay type: ADME, organism-based; conditions: in vivo; outline: as §3
# Mus musculus [29] = assay: Tissue distribution in BDF1 female mice bearing an implanted lewis lung tumor after intravenous injection in bone at 0.25 h; assay type: ADME, organism-based; conditions: in vivo; outline: as §3
smiles,measurement,setting,value
O=c1[nH]c(=O)n([C@H]2O[C@@H](CO)[C@H](O)[C@H]2F)cc1F,Total radioactivity,Mus musculus [1],2.1%
same,Total urine activity,[2],0.8%
same,Tissue distribution,Mus musculus [3],0.96
same,Total radioactivity,Mus musculus [4],1.4%
same,Total radioactivity,Mus musculus [5],4.5%
same,Tissue distribution,Mus musculus [6],2.18
same,Total radioactivity,Mus musculus [7],88.5%
same,Tissue distribution,Mus musculus [8],2.48
same,Total radioactivity,Mus musculus [9],90.7%
same,Total radioactivity,Mus musculus [10],4.5%
same,Total radioactivity,Mus musculus [11],16.3%
same,Tissue distribution,Mus musculus [12],47.4
same,Tissue distribution,Mus musculus [13],3.3
same,Total radioactivity,Mus musculus [14],7.3%
same,Tissue distribution,Mus musculus [15],2.24
same,Total urine activity,[16],0.2%
same,Total radioactivity,Mus musculus [17],3.3%
same,Tissue distribution,Mus musculus [18],8.72
same,Tissue distribution,Mus musculus [19],0.06
same,Total radioactivity,Mus musculus [20],52.4%
same,Total radioactivity,Mus musculus [21],38.6%
same,Total radioactivity,Mus musculus [22],23%
same,Total radioactivity,Mus musculus [23],63.4%
O=c1[nH]c(=O)n([C@H]2O[C@@H](CO)[C@H](O)[C@H]2F)cc1Cl,Tissue distribution,Mus musculus [24],1.41
same,Tissue distribution,Mus musculus [25],0.75
same,Tissue distribution,Mus musculus [26],2.24
same,Tissue distribution,Mus musculus [27],2.12
same,Tissue distribution,Mus musculus [28],36.2
same,Tissue distribution,Mus musculus [29],0.77
